Experimental data reported in publication PMC7067668 (Journal of biological inorganic chemistry : JBIC : a …, 2019).
Starred links: 1 amine or outer side, 2 acyl side, 3 side chain; linkers in the order of their positions; H or OH if unused. Non-standard residues stand in square brackets, D forms with d. Residues, ends and D or L forms follow the SMILES beside them. *: point of attachment. NOTA(2S-Bn(4-NHCS)) = O=C(O)CN1CCN(CC(=O)O)C[C@H](Cc2ccc(NC(=S)*)cc2)N(CC(=O)O)CC1; NH(CH2CH2O)4CH2CO = O=C(COCCOCCOCCOCCN[*:1])[*:2]; Acryloyl(3-(3-pyridyl),E) = O=C(/C=C/c1cccnc1)*; X1 = O=C(Cc1ccc(N[*:1])cc1)[*:2]; Aad = N[C@@H](CCCC(=O)O)C(=O)O; NH(2-Me-phenyl) = Cc1ccccc1N*; Ac6c = NC1(C(=O)O)CCCCC1; CO = O=C([*:1])[*:2]

Columns and labels:
A375 xenografts = test: Micro-PET imaging, VLA-4-negative A375 xenografts; type: in vivo, mouse; conditions: BALB/c nude mice, 0.5 h, 1 h, 2 h p.i., 5.5–7.4 MBq
Summary of the method: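 Female BALB/c nude mice carried subcutaneous right-shoulder A375 (VLA-4-negative) grafts of one million cells in PBS. ⁶⁸Ga-labeled test compound was injected intravenously at 5.5–7.4 MBq (100–200 pmol). Static small-animal PET was acquired under 2% isoflurane anesthesia at 0.5, 1 and 2 h p.i.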

B16F10 cells = test: Cell uptake and internalization; type: cell-based, mouse; conditions: co-incubation with 10 μg unlabeled LLP2A-PEG4 per well, n = 3
Summary of the method: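 Radiotracer uptake in B16F10 cells, grown in DMEM with 10% FBS at 37°C, 5% CO2, seeded at 200,000 cells/well 24 h before. Cells were rinsed with HBSS, then given DMEM with 0.1% BSA and 1 mM Mn²⁺ plus ~74 kBq/well Al¹⁸F- or ⁶⁸Ga-labeled test compound, with or without 10 μg/well unlabeled peptide. Sampling was at 0.5, 1, 2 h (⁶⁸Ga) or up to 4 h (¹⁸F). Cells were PBS-washed and gamma-counted.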

B16F10 xenografts = test: Micro-PET imaging, B16F10 xenografts; type: in vivo, mouse; conditions: co-injection of 100 μg unlabeled LLP2A-PEG4; 4 mice per group
Summary of the method: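 Female C57BL/6 mice bore subcutaneous right-shoulder B16F10 grafts (one million cells). They received intravenous Al¹⁸F- or ⁶⁸Ga-labeled test compound, 5.5–7.4 MBq (100–200 pmol), co-injected with 100 μg unlabeled peptide. Static small-animal PET was acquired under 2% isoflurane at 0.5, 1, 2 h p.i. (plus 4 h for ¹⁸F).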

[1] = system: mice bearing B16F10 xenografts; test: Ex vivo biodistribution; type: in vivo, mouse; conditions: n = 5; for liver uptake: i.v. 5.5–7.4 MBq (100–200 pmol)
Summary of the method: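 Female C57BL/6 mice (four weeks old) carried subcutaneous right-shoulder B16F10 grafts (one million cells in PBS). Radiolabeled test compound was injected intravenously at 5.5–7.4 MBq (100–200 pmol), with or without 100 μg unlabeled peptide. Mice were sacrificed at 0.5, 1, 2 h p.i. (4 h for the ¹⁸F tracer). Organs and tumor were weighed and gamma-counted, expressed as %ID/g, n = 5.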

Cc1ccccc1NC(=O)Nc1ccc(CC(=O)N[C@@H](CCCCNC(=O)/C=C/c2cccnc2)C(=O)N[C@@H](CCCC(=O)O)C(=O)NC2(C(=O)NCCOCCOCCOCCOCC(=O)N[C@@H](CCCCNC(=S)Nc3ccc(C[C@H]4CN(CC(=O)O)CCN(CC(=O)O)CCN4CC(=O)O)cc3)C(N)=O)CCCCC2)cc1 [^68Ga-NOTA-PEG4-LLP2A, metal not drawn] ({NH(2-Me-phenyl)-CO}-[X1]K(Acryloyl(3-(3-pyridyl),E))[Aad][Ac6c][NH(CH2CH2O)4CH2CO]K(NOTA(2S-Bn(4-NHCS)))-NH2)
accumulation in VLA-4-negative A375 xenografts (PET) (A375 xenografts): did not show specific accumulation | reduction of cell uptake by blocking dose (B16F10 cells): 79.2% | activity accumulation in B16F10 xenografts with blocking agent (PET) (B16F10 xenografts): significantly reduced | bone uptake ([1]; 0.5 h p.i., B16F10 tumor mice): 5.75 ± 2.04 %ID/g | tumor uptake ([1]; 0.5 h p.i.): 6.77 ± 1.77 %ID/g | liver uptake ([1]; 1 h p.i., B16F10 tumor mice): 15.3 ± 1.7 %ID/g | tumor-to-blood ratio ([1]; 1 h p.i.): 3.3 ± 0.5 | colon uptake ([1]; 2 h p.i., B16F10 tumor mice): 2.1 ± 0.2 %ID/g | kidney uptake ([1]; 2 h p.i., B16F10 tumor mice): 4.5 ± 0.3 %ID/g | liver uptake ([1]; 2 h p.i., B16F10 tumor mice): 8.0 ± 0.8 %ID/g | tumor-to-blood ratio ([1]; 2 h p.i.): 7.3 ± 0.6

Cc1ccccc1NC(=O)Nc1ccc(CC(=O)N[C@@H](CCCCNC(=O)/C=C/c2cccnc2)C(=O)N[C@@H](CCCC(=O)O)C(=O)NC2(C(=O)NCCOCCOCCOCCOCC(=O)N[C@@H](CCCCNC(=S)Nc3ccc(C[C@H]4CN(CC(=O)O)CCN(CC(=O)O)CCN4CC(=O)O)cc3)C(N)=O)CCCCC2)cc1 [Al^18F-NOTA-PEG4-LLP2A] ({NH(2-Me-phenyl)-CO}-[X1]K(Acryloyl(3-(3-pyridyl),E))[Aad][Ac6c][NH(CH2CH2O)4CH2CO]K(NOTA(2S-Bn(4-NHCS)))-NH2)
reduction of cell uptake by blocking dose (B16F10 cells): 61.7% | activity accumulation in B16F10 xenografts with blocking agent (PET) (B16F10 xenografts): significantly reduced
